Data on 1 substance can be found in article PMC10785272 (ACS Omega, 2023).

One data set concerns HeLa cells. Description: In vitro cytotoxicity MTS assay with HeLa cells. The data set is classed as cell-based, human. The following applies: HeLa cell line, 48 h incubation, mean ± SD (n = 3). In outline: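 HeLa cells were grown in EMEM with 10% FBS, nonessential amino acids and sodium pyruvate at 37 °C in 5% CO2. They were seeded at 40000 cells/well and left 24 h, then exposed 48 h to freshly prepared medium holding test compound over 0–100 or 0–1000 µM. MTS was added for 3 h and absorbance read at 490 nm. IC50 was obtained by curve fitting; runs were in triplicate.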

The nature of data set [1]: In vitro stability of FGC-Pt in mouse plasma. The data set is classed as in vitro ADME. The note with it: 37 °C. In outline:
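Test compound (2.4 mg) was mixed with purchased mouse plasma (160 µL) and held at 37 °C for 0, 2, 4 and 6 h. Each mixture was diluted with saline, filtered and analysed by HPLC on a Sugar-D column with a water/methanol linear gradient at 0.5 mL/min, with UV detection at 220 nm. Results are mean ± SD, n = 3.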

Data set [2] has as its system A549 cell-bearing mice. Description: In vivo biodistribution. The arrangement: species or system mouse. The note with it: 4 mg of Pt/kg tail vein; for ratio of platinum concentration tumor/blood / ratio of platinum concentration tumor/bone / ratio of platinum concentration tumor/kidney / ratio of platinum concentration tumor/liver / ratio of platinum concentration tumor/muscle: A549 cell-bearing mice; for platinum accumulation in tumors: ICP-MS, mean ± SD (n = 4). In outline: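 Male BALB/c nu/nu mice (5 weeks old, quarantined 1 week) received 1 × 10^7 A549 cells s.c. into the right shoulder. At 50 mm3 tumour volume, mice got 4 mg Pt/kg by tail vein in freshly prepared saline (n = 4/group). At 24 and 48 h, Pt in tumour, muscle, bone, blood, liver and kidney was measured by ICP-MS after acid digestion. Values are ng Pt/g tissue and tumour/organ concentration ratios.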

Data set [3] has as its system A549 cell-bearing mice. Description: In vivo assessment of antitumor effect and toxicity in A549 cell-bearing mice. The following applies: 2.7 mg of Pt/kg i.v. on days 1, 8, 15, 22; n = 6. The arrangement: species or system mouse.

In turn, “cis-Dichloro [(2-Fluoro-α-D-glucopylanosidyl)propane-1,3-diamine] Platinum [FGC-Pt]” came in with an IC50 in the data set on HeLa cells of 447 ± 99 µM. The “half-life in mouse plasma” value in data set [1] is “approximately 2 h”. Further, in the data set with A549 cell-bearing mice [2] (24 h post-injection), the “ratio of platinum concentration tumor/blood” value worked out at 11.07, the “ratio of platinum concentration tumor/bone” value is on record as 2.93, the “ratio of platinum concentration tumor/kidney” value was 0.29 and the “ratio of platinum concentration tumor/liver” value came out at 0.50. In addition, in the data set on A549 cell-bearing mice [2] (24 h post-injection), the “ratio of platinum concentration tumor/muscle” value is given as 3.64 and the “platinum accumulation in tumors” value was determined as 1058 ± 220 Pt ng/g tissue. Further, in the data set on A549 cell-bearing mice [2] (48 h post-injection), the “ratio of platinum concentration tumor/blood” value is 14.37, the “ratio of platinum concentration tumor/bone” value is 3.03, the “ratio of platinum concentration tumor/kidney” value was found to be 0.42 and the “ratio of platinum concentration tumor/liver” value amounted to 0.59. Moreover, in the data set with A549 cell-bearing mice [2] (48 h post-injection), the “ratio of platinum concentration tumor/muscle” value is given as 4.09 and the “platinum accumulation in tumors” value was found to be 1055 ± 278 Pt ng/g tissue. The “toxic side effects (body weight, loss of appetite, injection site)” value in the data set with A549 cell-bearing mice [3] is reported as “reduces toxicity compared to that of cisplatin”.
